Measured values taken from ChEMBL document CHEMBL1153726, “Synthesis and anticancer activity of sclerophytin-inspired hydroisobenzofurans” (Bioorg Med Chem Lett, 2009).

Columns and labels:
Format in all cases: functional
HCT-15 = assay: Growth inhibition of human HCT15 cells at 10 nM after 96 hrs by MTT assay; design: scale not given: the % may be the effect or the level left
A549 = assay: Growth inhibition of human A549 cells at 1 uM after 96 hrs by MTT assay; design: scale not given: the % may be the effect or the level left
IGROV-1 = assay: Growth inhibition of human IGROV1 cells at 100 nM after 96 hrs by MTT assay; design: scale not given: the % may be the effect or the level left
U-251 [1] = assay: Growth inhibition of human U251 cells at 100 nM after 96 hrs by MTT assay; design: scale not given: the % may be the effect or the level left
OVCAR-5 [2] = assay: Growth inhibition of human OVCAR5 cells at 10 nM after 96 hrs by MTT assay; design: scale not given: the % may be the effect or the level left
NCI-H460 [3] = assay: Growth inhibition of human NCI-H460 cells at 10 nM after 96 hrs by MTT assay; design: scale not given: the % may be the effect or the level left
SNB-75 = assay: Growth inhibition of human SNB75 cells at 10 uM after 96 hrs by MTT assay; design: scale not given: the % may be the effect or the level left
DU-145 [4] = assay: Growth inhibition of human DU145 cells after 96 hrs by MTT assay; details: DU-145, 96 h
786-0 = assay: Growth inhibition of human 786-0 cells after 96 hrs by MTT assay; details: 786-0, 96 h
MDA-MB-468 = assay: Growth inhibition of human MDA-MB-468 cells at 1 nM after 96 hrs by MTT assay; design: scale not given: the % may be the effect or the level left
HCT-116 = assay: Growth inhibition of human HCT116 cells at 100 nM after 96 hrs by MTT assay; design: scale not given: the % may be the effect or the level left
MDA-MB-231 [5] = assay: Growth inhibition of human MDA-MB-231 cells at 100 nM after 96 hrs by MTT assay; design: scale not given: the % may be the effect or the level left
SK-MEL-5 = assay: Growth inhibition of human SK-MEL-5 cells at 10 nM after 96 hrs by MTT assay; design: scale not given: the % may be the effect or the level left
SR [6] = assay: Growth inhibition of human SR cells at 100 nM after 96 hrs by MTT assay; design: scale not given: the % may be the effect or the level left
A498 [7] = assay: Growth inhibition of human A498 cells at 1 uM after 96 hrs by MTT assay; design: scale not given: the % may be the effect or the level left
HOP-62 = assay: Growth inhibition of human HOP62 cells after 96 hrs by MTT assay; details: HOP-62, 96 h
In short: (§1)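 Run in the NCI 60 human tumour cell line panel as a five-dose assay. GI50 and LC50 were reported for each cell line.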

OVCAR-5 [8] = assay: Growth inhibition of human OVCAR5 cells at 10 uM after 96 hrs by MTT assay; design: scale not given: the % may be the effect or the level left
A498 [9] = assay: Growth inhibition of human A498 cells at 1 nM after 96 hrs by MTT assay; design: scale not given: the % may be the effect or the level left
TK-10 [10] = assay: Growth inhibition of human TK10 cells at 10 uM after 96 hrs by MTT assay; design: scale not given: the % may be the effect or the level left
HL-60(TB) = assay: Growth inhibition of human HL-60(TB) cells at 10 uM after 96 hrs by MTT assay; design: scale not given: the % may be the effect or the level left
RXF 393 = assay: Growth inhibition of human RXF393 cells at 10 nM after 96 hrs by MTT assay; design: scale not given: the % may be the effect or the level left
HCC 2998 = assay: Growth inhibition of human HCC2998 cells at 1 nM after 96 hrs by MTT assay; design: scale not given: the % may be the effect or the level left
SF-268 = assay: Growth inhibition of human SF268 cells at 100 nM after 96 hrs by MTT assay; design: scale not given: the % may be the effect or the level left
ACHN = assay: Growth inhibition of human ACHN cells at 10 uM after 96 hrs by MTT assay; design: scale not given: the % may be the effect or the level left
A498 [11] = assay: Growth inhibition of human A498 cells at 10 nM after 96 hrs by MTT assay; design: scale not given: the % may be the effect or the level left
TK-10 [12] = assay: Growth inhibition of human TK10 cells at 10 nM after 96 hrs by MTT assay; design: scale not given: the % may be the effect or the level left
U-251 [13] = assay: Growth inhibition of human U251 cells at 1 uM after 96 hrs by MTT assay; design: scale not given: the % may be the effect or the level left
SNB-19 = assay: Growth inhibition of human SNB19 cells at 10 uM after 96 hrs by MTT assay; design: scale not given: the % may be the effect or the level left
UO-31 = assay: Growth inhibition of human UO31 cells at 10 uM after 96 hrs by MTT assay; design: scale not given: the % may be the effect or the level left
SF-539 = assay: Growth inhibition of human SF539 cells after 96 hrs by MTT assay; details: SF-539, 96 h
In short: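 Tested in the NCI 60-cell-line panel in five-dose format; GI50 and LC50 values reported for each cell line.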

SR [14] = assay: Growth inhibition of human SR cells at 1 nM after 96 hrs by MTT assay; design: scale not given: the % may be the effect or the level left
UACC-62 = assay: Growth inhibition of human UACC62 cells at 1 uM after 96 hrs by MTT assay; design: scale not given: the % may be the effect or the level left
KM12 [15] = assay: Growth inhibition of human KM12 cells at 10 uM after 96 hrs by MTT assay; design: scale not given: the % may be the effect or the level left
NCI/ADR-RES = assay: Growth inhibition of human NCI/ADR-RES cells at 10 uM after 96 hrs by MTT assay; design: scale not given: the % may be the effect or the level left
KM12 [16] = assay: Growth inhibition of human KM12 cells after 96 hrs by MTT assay; details: KM12, 96 h; in short: as §1
NCI-H460 [17] = assay: Growth inhibition of human NCI-H460 cells after 96 hrs by MTT assay; details: NCI-H460, 96 h; in short: as §1
MDA-MB-231 [18] = assay: Growth inhibition of human MDA-MB-231 cells at 10 uM after 96 hrs by MTT assay; design: scale not given: the % may be the effect or the level left
DU-145 [19] = assay: Growth inhibition of human DU145 cells at 100 nM after 96 hrs by MTT assay; design: scale not given: the % may be the effect or the level left
MCF7 = assay: Growth inhibition of human MCF7 cells after 96 hrs by MTT assay; details: MCF7, 96 h; in short: as §1
[20] = read-out: LC50 (the source's name)
[21] = read-out: Log10GI50 (converted)
[22] = read-out: Log10LC50 (converted)

C=C(C)[C@H]1CC=C(C)C2=CO[C@@H](c3ccccc3F)[C@@H]21
Activity (HCT-15): 95%
Activity (A549): 38%
Activity (IGROV-1): 83%
Activity (U-251 [1]): 80%
Activity (OVCAR-5 [2]): 84%
Activity (NCI-H460 [3]): 97%
Activity (SNB-75): 80.72%
GI50 (DU-145 [4]; read-out: GI50): 5.53 µM
CC50 (DU-145 [4]; [20]): 94.5 µM
GI50 (DU-145 [4]; [21]): 5.5 µM
CC50 (DU-145 [4]; [22]): 95.5 µM
TGI (DU-145 [4]; read-out: Log10TGI (converted)): 26.3 µM
TGI (DU-145 [4]; read-out: TGI): 26.1 µM
GI50 (786-0; read-out: GI50): 8.73 µM
CC50 (786-0; [20]): 48.1 µM
GI50 (786-0; [21]): 8.71 µM
CC50 (786-0; [22]): 47.9 µM
TGI (786-0; read-out: Log10TGI (converted)): 21.4 µM
TGI (786-0; read-out: TGI): 21.5 µM
Activity (MDA-MB-468): 93%
Activity (HCT-116): 82%
Activity (MDA-MB-231 [5]): 81%
Activity (SK-MEL-5): 88%
Activity (SR [6]): 47%
Activity (A498 [7]): -16%
GI50 (HOP-62; read-out: GI50): 10.1 µM
CC50 (HOP-62; [20]): 46.8 µM
GI50 (HOP-62; [21]): 10.2 µM
CC50 (HOP-62; [22]): 46.8 µM
TGI (HOP-62; read-out: Log10TGI (converted)): 21.9 µM
TGI (HOP-62; read-out: TGI): 21.8 µM
Activity (OVCAR-5 [8]): 100.16%
Activity (A498 [9]): 82%
Activity (TK-10 [10]): 113.66%
Activity (HL-60(TB)): 44.43%
Activity (RXF 393): 85%
Activity (HCC 2998): 86%
Activity (SF-268): 87%
Activity (ACHN): 93.56%
Activity (A498 [11]): 91%
Activity (TK-10 [12]): 84%
Activity (U-251 [13]): 18%
Activity (SNB-19): 82.9%
Activity (UO-31): 78.96%
GI50 (SF-539; read-out: GI50): 6.82 µM
CC50 (SF-539; [20]): 44.8 µM
GI50 (SF-539; [21]): 6.76 µM
CC50 (SF-539; [22]): 44.7 µM
TGI (SF-539; read-out: Log10TGI (converted)): 20 µM
TGI (SF-539; read-out: TGI): 20 µM
Activity (SR [14]): 83%
Activity (UACC-62): 29%
Activity (KM12 [15]): 85.93%
Activity (NCI/ADR-RES): 108.3%
GI50 (KM12 [16]; read-out: GI50): 4.02 µM
LC50 (KM12 [16]; read-out: LC50): 40.4 µM
GI50 (KM12 [16]; [21]): 3.98 µM
LC50 (KM12 [16]; [22]): 40.7 µM
TGI (KM12 [16]; read-out: Log10TGI (converted)): 15.8 µM
TGI (KM12 [16]; read-out: TGI): 15.7 µM
GI50 (NCI-H460 [17]; read-out: GI50): 4.24 µM
CC50 (NCI-H460 [17]; [20]): 43.4 µM
GI50 (NCI-H460 [17]; [21]): 4.27 µM
CC50 (NCI-H460 [17]; [22]): 43.7 µM
TGI (NCI-H460 [17]; read-out: Log10TGI (converted)): 17.4 µM
TGI (NCI-H460 [17]; read-out: TGI): 17.5 µM
Activity (MDA-MB-231 [18]): 101.47%
Activity (DU-145 [19]): 87%
GI50 (MCF7; read-out: GI50): 3.77 µM
CC50 (MCF7; [20]): 63.9 µM
GI50 (MCF7; [21]): 3.8 µM
CC50 (MCF7; [22]): 64.6 µM
TGI (MCF7; read-out: Log10TGI (converted)): 18.6 µM
TGI (MCF7; read-out: TGI): 18.8 µM
